Bioassay records (PubChem BioAssay)
KCNK3 inh – human KCNK3 channel inhibition, primary screen. B-score at 10 µM. CHO-KCNK3 thallium flux, FluxOR fluorescence; hits give low values. AID 602410. hit rate 0.84% among 340,000. O14649;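 active = B-score under library mean minus 4 SD, starting fluorescence ratio at most library mean plus 5 SD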;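 note: more negative B-score means stronger inhibition of thallium flux through KCNK3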
Target sequence (O14649 whole entry, looked up): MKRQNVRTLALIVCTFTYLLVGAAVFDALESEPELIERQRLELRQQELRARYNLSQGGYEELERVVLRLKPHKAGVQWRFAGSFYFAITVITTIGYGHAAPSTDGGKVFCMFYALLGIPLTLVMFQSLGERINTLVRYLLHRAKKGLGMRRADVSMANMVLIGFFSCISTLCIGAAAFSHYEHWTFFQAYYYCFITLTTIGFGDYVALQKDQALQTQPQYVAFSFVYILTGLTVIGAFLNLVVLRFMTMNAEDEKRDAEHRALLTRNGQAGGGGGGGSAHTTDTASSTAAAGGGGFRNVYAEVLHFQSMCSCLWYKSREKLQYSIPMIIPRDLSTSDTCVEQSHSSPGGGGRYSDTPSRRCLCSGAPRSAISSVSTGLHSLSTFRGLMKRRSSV
hERG rescue – hERG (human) protection from proarrhythmic block. Q12809. CHO-hERG, FluxOR thallium flux, dofetilide IC70 present. activation (rescue from dofetilide block), less the hit threshold, % at 10 µM. hit rate 0.51% among 310,000. AID 1511;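 active = activation above the mean of controls blocked by dofetilide plus 5 SD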;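 note: thallium influx through hERG after potassium depolarization seen as dye fluorescence rise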
KCNQ1 block – blocks the human KCNQ1 potassium channel; P51787; CHO-K1 KCNQ1, FluxOR thallium flux fluorescence; hits give high values; B-score at 10 µM; hit rate 1.3% among 310,000; AID 2642;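 active = compounds whose thallium flux B-score, printed positive for inhibition, exceeds three library SD while starting fluorescence stays within three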;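 note: channel opened by potassium depolarization with thallium stimulus after 20 min compound exposure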
KCNQ1 act – potentiates or activates the human KCNQ1 potassium channel; B-score at 10 µM; hit rate 0.35% among 310,000; P51787; AID 2648; CHO-K1 KCNQ1, thallium flux FluxOR fluorescence; hits give high values;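 active = fluorescence ratio B-score, a plate-corrected score, at least three library SD, with initial intensity B-score within 5 SD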
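Assay system: stable KCNQ1 CHO-K1 line; medium: assay buffer, equal DMSO in all wells; timing: 90 min dye loading and 20 min compound exposure, both at room temperature; technique: kinetic FluxOR thallium fluorescence, 10-s 1-Hz baseline, 110-s post-stimulus read; read-out basis: B score of baseline-normalized fluorescence ratio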
KCNK9 block – human KCNK9 channel inhibition; HEK293 KCNK9, FluxOR thallium flux fluorescence; hits give low values; hit rate 1.2% among 310,000; AID 488922; B-score at 10 µM;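 active = ratio B-score over 3 SD below the library mean, with starting fluorescence within 5 SD of its mean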;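 note: negative B-score means less thallium flux so channel inhibition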
Each line names hits and unclear results; the compound was inactive in the other large screens; ! = repeats disagree. Shown are actives, neighbours in structure and some others; about 3.1% of the full set was active somewhere.

CCc1ccc(NC(=O)C(C)OC(=O)Cc2cc(OC)c(OC)c(OC)c2)cc1 (configuration not stated)	KCNK3 inh -10.5 (no result: hERG rescue, KCNQ1 block, KCNQ1 act, KCNK9 block)
CCCCCc1cc(=O)oc2c(C(CCN3CCCCC3)c3ccc(OC)cc3)c(OC)cc(OC)c12 (configuration not stated)	KCNQ1 block 7
C/C(CCc1oc2c(Br)cc(Br)cc2c1-c1ccc(C)o1)=N\O	KCNQ1 act 15
c1cncc(-c2nc(N3CCCCCC3)c3ccccc3n2)c1	none
Cc1cccc(-n2c(N)c(-c3nc4ccccc4n3C)c3nc4ccccc4nc32)c1	KCNK3 inh -8.8
Cc1c(NC(=O)Nc2ccc(Cl)c(Cl)c2)sc(=S)n1C	KCNQ1 block 8
COc1ccccc1C/C(N)=N/OC(=O)COc1ccc(C)cc1	none
CCN(C(=O)c1cccc(S(=O)(=O)N(C)C)c1)C12CC3CC(CC(C3)C1)C2	none
Cc1ccc(S(=O)(=O)N(Cc2n[nH]c(=S)n2-c2ccccc2)c2ccccc2)cc1	none
COCCCn1c(=S)[nH]c2ncccc2c1=O	none
Cn1nnnc1SCC(=O)Nc1ccccc1C(N)=O	none
CC(OC(=O)C1CC1)C(=O)Nc1cc(Cl)cc(Cl)c1 (configuration not stated)	KCNK3 inh -8.7 (no result: hERG rescue, KCNQ1 block, KCNQ1 act, KCNK9 block)
Fc1ccc(C2CC(c3ccco3)=NN2c2ccccc2)cc1 (configuration not stated)	KCNQ1 block 7, KCNK9 block -7.9
CC1CN(c2nc3ccccc3nc2C(C#N)C(=O)NCc2ccc3c(c2)OCO3)CC(C)O1 (configuration not stated)	KCNQ1 act 23
O=C(Nc1c(-c2ccccc2)nc2ccccn12)c1ccccc1F	none
FC(F)(F)c1cccc(NC(=S)NC2CCCC2)c1	none
O=C(N/N=C/c1ccccc1C(=O)O)c1ccccc1Br	hERG rescue 4.9
COC(=O)c1ccccc1S(=O)(=O)N1CCn2cccc2C1C (configuration not stated)	hERG rescue 35.3
CC(OC(=O)C1CC1)C(=O)Nc1ncc(Cl)cc1Cl (configuration not stated)	none (no result: hERG rescue, KCNQ1 block, KCNQ1 act, KCNK9 block)
CCOc1ccc(/C=C2/SC(=O)NC2=S)cc1	hERG rescue 37, KCNQ1 act 112
CN(C)c1ccc(S(=O)(=O)N2CCCCC2)cc1NC(=O)CCNC(=O)c1ccc(Cl)cc1	none (no result: hERG rescue, KCNQ1 block, KCNQ1 act, KCNK9 block)
COc1ccc(CCNC(=O)CCCCCN2C(=O)[C@@H]3Cc4ccccc4CN3C2=O)cc1OC	none
CCOc1ccc(/C=C2\SC(=S)N(CCC(=O)Nc3ccc(C(=O)O)cc3)C2=O)cc1	none
O=c1cc(-c2ccccc2Cl)oc2c([N+](=O)[O-])c(O)cc(O)c12	KCNQ1 block 8
CCCCCCCc1nc2c(=O)n(C)c3ccccc3c2o1	none
C=CCN1C(=O)/C(=C2/Sc3ccc(OC)cc3N2CC)SC1=S	KCNQ1 block 6
CN(C(=S)NC(=O)c1ccc(Cl)cc1)C1CCCCC1	KCNQ1 act 12
COc1ccc(/C(C)=N/NC(=O)c2ccccc2OCc2ccccc2)c(OC)c1	none
CCC(C)(C)n1nnnc1C(c1ccc(C)cc1)N(Cc1ccco1)Cc1cccs1 (configuration not stated)	KCNK9 block -6.9
COc1ccc(OC)c(NC(=O)COC(=O)CC2CCCCC2)c1	none (no result: hERG rescue, KCNQ1 block, KCNQ1 act, KCNK9 block)
CCc1nc2sc3c(c2c(=S)[nH]1)CC(C)(C)OC3	none
C=CC[n+]1c(/C=C/c2ccc(OC(C)=O)c(OC)c2)ccc2ccccc21	KCNQ1 act 12
COC(=O)c1cc(=O)n(Cc2ccco2)c(=Nc2ccc(F)c(Cl)c2)s1	KCNQ1 block 7
Cc1c(C(=O)OCCOc2ccc(Br)cc2)sc(=S)n1C	none
CC(CCc1ccccc1)NC(=O)C1CCCN(C(=O)c2cc3sccc3n2C)C1 (configuration not stated)	none
CN(CC(=O)Nc1cccc(F)c1)CC(=O)Nc1cccc2ccccc12	KCNK3 inh -11 (no result: hERG rescue, KCNQ1 block, KCNQ1 act, KCNK9 block)
C/C(CCc1oc2ccccc2c1-c1ccc(C)o1)=N/O	none
Cc1ccc(NC(=O)CN2C(=O)S/C(=C\c3cccn3-c3cccc(C(=O)O)c3)C2=O)cc1C	none
CNC(=O)c1ccc(-c2cc(C(F)(F)F)nn2C)s1	none
CCOc1ccccc1C(=O)NCC(=O)Nc1ncccc1C	none
O=C(O)C1CCN(C(=O)CSc2nc3ccccc3s2)CC1	none
Cc1cc(-c2c(C)[nH]n(-c3ccccc3)c2=O)n[nH]1	none
Cc1ccc(C)c2sc(NC(=O)c3ccc(N4CCCCC4)c([N+](=O)[O-])c3)nc12	KCNK9 block -7.8
Cc1cc(-c2nnc(SCC(=O)Nc3ccc(C(F)(F)F)cc3)n2C)no1	hERG rescue 6.2
CC(C)C1N=C(c2ccc3c(c2)OCO3)CC(c2ccccc2O)N1 (configuration not stated)	none
COc1ccc(OC)c(/C=C2\SC(N3CCCC(C)C3)=NC2=O)c1 (configuration not stated)	KCNQ1 block 7
CC(NC(=O)c1ccccc1Cl)C(=O)OCc1cn2cc(Cl)ccc2n1 (configuration not stated)	none (no result: hERG rescue, KCNQ1 block, KCNQ1 act, KCNK9 block)
O=C(Nc1ccccc1)c1nc[nH]c1C(=O)N1CCN(c2ccccc2)CC1	none (no result: hERG rescue, KCNQ1 block, KCNQ1 act, KCNK9 block)
COc1cccc(/C=C(/C#N)c2ccc(F)cc2)c1OCc1cccc(C(=O)O)c1	none
Cc1ccnc(N2C(=O)c3cccc4c([N+](=O)[O-])ccc(c34)C2=O)c1	KCNQ1 block 7
Cc1cccc(N=NC(=S)NNc2cccc(C)c2)c1	none (no result: hERG rescue, KCNQ1 block, KCNQ1 act, KCNK9 block)
CCC(C(=O)Nc1cccc(S(=O)(=O)N(C)c2ccccc2)c1)c1ccccc1 (configuration not stated)	KCNK3 inh -9.9 (no result: hERG rescue, KCNQ1 block, KCNQ1 act, KCNK9 block)
CC1(C)Cc2c(ccc3ccccc23)C2=C(C(=O)N3CCCC3)C(=O)C(=O)N21	hERG rescue 5.1
S=C(NCCC(c1ccccc1)c1ccccc1)Nc1cccc(Cl)c1	KCNQ1 block 9
Cc1cc(-c2nnc(SCC(=O)Nc3ccccc3)n2C)no1	none
O=C(Nc1nnc(-c2ccco2)o1)c1ccc2ccccc2c1	hERG rescue 6.8
CN(Cc1ccccc1)C1=CC(=[N+]2CCCC2)CC(C)(C)C1	KCNQ1 block 10
O=C1NC(=O)/C(=C/c2ccc(-c3cccc([N+](=O)[O-])c3)o2)S1	KCNQ1 block 12
Cc1oc(=O)cc(OCc2ccccc2)c1C	none (no result: hERG rescue, KCNQ1 block, KCNQ1 act, KCNK9 block)
O=C(COc1ccccc1N1C(=O)C2C3C=CC(C3)C2C1=O)c1ccccc1 (configuration not stated)	none
CCn1c2c(c(=N)c3c1CCC3)CCCC2	none
COc1cc(NC(=O)CSc2nc(C)c(C)c(C)n2)cc(OC)c1	hERG rescue 7.5
